Experiment: Toxicity liver stage against HepG2, at 10uM
Type: cell-based
Set-up: test concentration 10 uM, cell line HepG2-A16-CD81EGFP
Conditions: human, HepG2-A16-CD81EGFP cells; read-out: INHIBITION
Procedure, shortened: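 Uninfected HepG2-A16-CD81EGFP cells, 3 × 10^3 per well, 1536-well, plated on prespotted compound at 10 μM final, parasite-free screening media added to match infected plates; puromycin 10 μM positive, DMSO 0.5% negative; run in parallel with 48 h PbLuc assay at 37 °C, 5% CO2; viability by CellTiter-Glo luminescence, normalized to controls.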

Row | Compound | cytotoxicity at 10 µM [%]
1 | COCC(=O)N[C@H]1C[C@@H](Cc2cc(CN3CCOCC3)on2)C1(C)C | 0.66
2 | COCCCNC(=O)N1CCN(C(=O)c2nsc3ccc(C)cc23)CC1 | 12.3
3 | Cc1cc(NC(=O)NCCCSc2nncn2C)no1 | 0.0537
4 | CCOc1nn(CC)cc1-c1nnc(SCC)n1C | 1.81
5 | COCCCNC(=O)c1cn(C(C)C)cc2c(=O)[nH]nc1-2 | -4.45
6 | Cc1cc(C(=O)N(CC(F)(F)F)C2CCOCC2)c(C)o1 | -0.541
7 | O=C(C1CCOCC1)N1CCC2(CCC(C(=O)N3CCCC3)O2)CC1 (stereo not given) | 6.41
8 | CCS(=O)(=O)N1CCCC2(CCCC(=O)N2C)C1 (stereo not given) | 8.86
9 | CC(=O)N1C[C@H]2CN(CC3CC3)C(=O)[C@H]2C1 | 6.32
10 | CN(C)C(=O)CN1CCC2(CC1)COC2 | 5.53
11 | COc1ccc(C(=O)COc2coc(CN3CCSCC3)cc2=O)cc1 | 8.13
12 | CCc1c(C)n(CC(=O)OC)c2nc3ccccc3n2c1=O | 1.44
13 | CC1=Nc2c(c(=O)[nH]n2C2CCCC2)C(c2cccc(O)c2)S1 (stereo not given) | 4.8
14 | CC(C)n1[nH]c(=O)c2c1NC(=O)CC2c1cccnc1 (stereo not given) | -6.15
15 | CNc1nc2c(s1)C(c1c(Cl)cccc1Cl)CC(=O)N2 (stereo not given) | -10.4
16 | Cn1cc(N2CCC3(CCN(S(=O)(=O)C4CC4)C3)C2=O)cn1 (stereo not given) | -2.45
17 | CNC(=O)N1C[C@H]2CC[C@@]3(N=C(c4ccccc4)NC3=O)[C@H]2C1 | -9.84
18 | CC(C(=O)Nc1ccon1)n1ccc(C(F)(F)F)n1 (stereo not given) | 5.15
19 | Cc1ccccc1CNCc1cc(Cl)ccc1O | -5.9
20 | Cc1cc(C(F)(F)F)nn1CC(C)C(=O)Nc1cccnc1 (stereo not given) | 11.5
21 | O=C1CC(c2ccc3c(c2)OCO3)c2snc(C(=O)O)c2N1 (stereo not given) | 4.43
22 | COCc1nc(N(C)C)ncc1C(=O)Nc1ccn(C)n1 | -0.782

Row | Compound | cytotoxicity at 10 µM [%]
23 | CNC(=O)CCc1cc(C2CCCCN2C(C)C)nc(C)n1 (stereo not given) | -1.66
24 | CNc1ccc(C2CN(c3cc(C)ncn3)CCO2)nc1 (stereo not given) | 7.14
25 | CCC(=O)N1CCC(c2ncc(C(=O)Nc3ccccc3)c(C)n2)C1 (stereo not given) | 6.96
26 | CN(C)Cc1cccc(-c2cccnc2C(=O)NCc2ccccn2)c1 | 5.39
27 | COc1cc(CCC(=O)N2CCC(c3cncc(C)n3)CC2)on1 | 4.46
28 | O=S(=O)(CCc1ccccc1)Nc1cc(Cl)ccn1 | -4.81
29 | O=C(c1ccc2nncn2c1)N1CCCC1c1noc(C2CC2)n1 (stereo not given) | -7.11
30 | COc1cccc(C(=O)NS(=O)(=O)c2cncc(Br)c2)c1OC | 0.684
31 | CN(Cc1cnn(C)c1)C1CCCN(Cc2noc(C3CC3)n2)C1 (stereo not given) | -8.44
32 | COCCOc1nc(-c2ccccc2Cl)no1 | 9.4
33 | CC(NCc1cccnc1)c1cc2c(cc1Br)OCCO2 (stereo not given) | 2.46
34 | CCNC(=O)CCC(=O)N1CCC(Oc2cc(C)ccc2C)CC1 | -4.59
35 | Cc1c(C(=O)N2CCSCC2)sc2nc(C(F)(F)F)ccc12 | -8.58
36 | CCN(C)C(=O)Nc1cc(F)c(OC)cc1F | -10.4
37 | O=C(CNC(=O)N(Cc1ccoc1)C1CCCCC1)N1CCCC1 | -1.3
38 | Cc1cnn(C2CN(c3ncnc4[nH]ccc34)C2)c1 | 8
39 | Cc1cc(C2CCCN(CC(=O)N3CCc4ccccc43)C2)n[nH]1 (stereo not given) | 2.01
40 | O=C(c1occc1CN1C(=O)Cc2ccccc21)N1CCCCCC1 | 4.52
41 | CCC(C)CNCC1(S(C)(=O)=O)CCOCC1 (stereo not given) | -11.4
42 | Cc1ccc(NC(=O)N2CCCC(N(C)C)C2)c(Br)c1 (stereo not given) | -3.51
43 | CC(NCC(=O)N1CCc2sccc2C1)c1ccccc1F (stereo not given) | 1.8
44 | CS(=O)(=O)c1ccc(NCCC2CCCO2)c(S(C)(=O)=O)c1 (stereo not given) | -4.27

Row | Compound | cytotoxicity at 10 µM [%]
45 | CN1CCC(NCC(O)c2cccc(OCc3ccccc3)c2)CC1 (stereo not given) | -11.7
46 | Cc1ccc(CNC(CN2CCN(C)CC2)c2ccccc2)cc1 (stereo not given) | 9.19
47 | Cc1ccc(NC(=O)NC(C)c2nc[nH]n2)cc1 (stereo not given) | -0.665
48 | CC(C)(C)N1CCCN(C(=O)c2csc(S(N)(=O)=O)c2)CC1 | 5.06
49 | N#CCCN(CCC#N)C(=O)CN1CCCC1Cc1cccc(F)c1 (stereo not given) | -10.5
50 | Cc1cnn(CCC(=O)N2CCOC(c3nc(C(C)(C)C)n[nH]3)C2)c1 (stereo not given) | 5.17
51 | Cc1ccc(C(=O)N(C)Cc2cc(Br)cs2)c(=O)[nH]1 | -0.782
52 | Cc1ccc(C(=O)N(C)Cc2cscn2)c(=O)[nH]1 | -7.69
53 | CCc1nnc2n1CCN(C(=O)c1ccc3[nH]cnc3c1)C2 | -19.1
54 | Cn1nccc1-c1cnc2n1CCC21CCN(C(=O)C2(C)CC2)CC1 | -123
55 | CS(=O)(=O)NC[C@]12COC[C@H]1CN(C(=O)C1CCSCC1)C2 | -112
56 | CN1C(=O)CC(c2cnn(C)c2)C12CCN(C(=O)c1ccno1)CC2 (stereo not given) | -74.1
57 | COC(=O)NCC(=O)N1CCCC(c2ncc[nH]2)C1 (stereo not given) | 2.42
58 | COCCN(C)Cc1cn(C)nc1-c1ccc2c(c1)OCCO2 | -0.65
59 | CC(C)[C@H]1CN(CC2CCC2)C[C@@H]1NC(=O)c1ccc(=O)[nH]c1 | -7.85
60 | CCN(CC)S(=O)(=O)N1CCCC(c2nccn2Cc2cccnc2)C1 (stereo not given) | 7.07
61 | COCCCC1(C(=O)O)CCCN(Cc2ccccc2C)C1 (stereo not given) | -4.58
62 | Cc1ccc2oc(CN3CCn4nc(CCC(=O)O)cc4C3)c(C)c2c1 | -5.56
63 | Cc1nc(N(C)C)nc(-c2cccc(-c3ccn(CCCO)n3)c2)c1C | -6.51
64 | C=C(C)CNC(=O)C1CCC(=O)N(C2CCCC2)C1 (stereo not given) | -3.4
65 | CC(C(=O)N1CCN(CCOc2ccccc2)CC1)n1cc(Cl)cn1 (stereo not given) | 10.4
66 | CN(CCCN1CCCCCC1)C(=O)c1ccccc1NCC(=O)O | -4.84

Row | Compound | cytotoxicity at 10 µM [%]
67 | O=c1c2cccnc2ccn1Cc1nccn1C1CC1 | -4.87
68 | CC(C)c1cc(C(=O)NCCN2CCCCC2CO)on1 (stereo not given) | 2.07
69 | Cc1cccnc1[C@H](C)NC(=O)c1cccc(CC2CCNCC2)c1 | -5.22
70 | CC1(C)CC(CN2CCC3(CCC(=O)N(CCO)C3)CC2)CCO1 (stereo not given) | 18
71 | Cn1ncc2c(NCC3CCS(=O)(=O)C3)nc(C3CCCC3)nc21 (stereo not given) | -5.1
72 | COc1ccc(-n2cccn2)c(CN2CCOCC(CN(C)C)C2)c1 (stereo not given) | -14.6
73 | Cc1ccsc1[C@@H]1CCN(C(=O)CCc2cc(O)no2)C[C@H]1O | -4.73
74 | CCc1nn(C)c(Cl)c1CN1CCCC2(C1)CN(C)C(=O)O2 (stereo not given) | 5.44
75 | CCc1ccccc1C(=O)N1C[C@@H](CN2CCOCC2)[C@@H](CO)C1 | -0.125
76 | Cc1ccc(-c2ncc(C(=O)N3CCCN4CCC[C@H]4C3)c(O)n2)cc1 | -8.04
77 | COc1cccc(OCc2cc(C(=O)NC[C@@H]3CCCN3)n[nH]2)c1 | 0.732
78 | CCOc1ccc(C(=O)CCC(=O)NCCc2nncn2CC)cc1C | -10.7
79 | O=C(O)C1(n2cccn2)CCN(c2nc(-c3ccccc3)no2)CC1 | 7.47
80 | O=C1O[C@@H]2CN(Cc3ccccn3)C[C@@H]2N1CCCc1ccc(F)cc1 | -0.687
81 | CCN(Cc1cnn(C)c1)C[C@H]1CC[C@@H](Cc2cccc(CN)c2)O1 | -0.189
82 | CCc1nc(C)sc1CN1C[C@@H](C)[C@@](C)(O)C1 | -1.47
83 | CN(Cc1ccccc1)C(=O)CCN1CCC2(CC1)[C@H](O)C[C@@H]2O | -7.55
84 | CCC(Cn1ccnc1)n1cnc2c(C)csc2c1=O (stereo not given) | -4.34
85 | Cc1ccccc1CSc1nc(N)cc(N2CCCC(O)C2)n1 (stereo not given) | -6.52
86 | COCc1nc2ncc3c(=O)n(-c4ccc(OC)cc4)ccc3n2n1 | 8.1
87 | COCCOC1CCN(C(C(=O)O)c2ccc3c(c2)OCO3)CC1 (stereo not given) | 9.07
88 | Cc1c(CN2CCC(C(=O)O)(n3ccnc3)CC2)oc2ccccc12 | -4.86

Row | Compound | cytotoxicity at 10 µM [%]
89 | Cc1ccc(C)c(C(=O)N2CCC3(CCC(=O)N(CC(N)=O)C3)CC2)c1 | 17.7
90 | Cc1cncc(C(=O)N2CCCC(O)(CO)C2)c1 (stereo not given) | 2.09
91 | CC(C)CCN1CC2(CCCN(C(=O)c3cscn3)C2)CCC1=O (stereo not given) | -13.9
92 | CN(CCO)Cc1nnc(C2CCN(C(=O)C(C)(C)C)CC2)n1C | 22.6
93 | Cc1cccnc1CNCC1(O)CCCN(CC2CCCCC2)C1=O (stereo not given) | -2.37
94 | Cc1ccc(C(C)C(=O)N2CCCN(Cc3cscn3)CC2)cc1 (stereo not given) | -5.31
95 | CC(C)c1nn(C)c(N(C)C)c1CNCc1cccnc1N(C)C | -8.66
96 | COc1ccc(C)cc1C(C)NC(=O)NCCCn1cncn1 (stereo not given) | 2.62
97 | Cc1cc(C)c(CNC(=O)N2CCCC2C(N)=O)c(=O)[nH]1 (stereo not given) | -0.241
98 | Cc1noc(C)c1CNc1cc(N2CCCC2CO)ncn1 (stereo not given) | 1.42
99 | CC(=O)N1CC2(CCNCC2)c2cc(Cl)ccc21 | -0.655
100 | COc1ccc(OCCc2cc(C3CCN(CC(C)C)C3)n[nH]2)cc1 (stereo not given) | 1.97
101 | Cc1ncsc1CN1C[C@@H]2COC[C@]2(CNC(=O)c2ccco2)C1 | -73.8
102 | COCCN1C2(CCN(Cc3nccs3)C2)c2ccccc2S1(=O)=O (stereo not given) | -65.7
103 | Cc1nc(N2CCCC2)nc2c1CCN(Cc1ccco1)CC2 | -6.52
104 | CN(C)C(=O)CN1CC[C@@H]2O[C@@H](COCc3cccnc3)CC[C@@H]21 | -67.2
105 | CNC(=O)CN1CCCC12CCN(C(=O)c1cccc(F)c1)CC2 | 6.62
106 | CCN1CC[C@@]2(C(=O)N3CCOCC3)CCN(C(=O)C(C)C)CC[C@@H]12 | -11.5
107 | O=C1C[C@H]2[C@@H](CCN2Cc2ccccn2)N1CCN1CCOCC1 | -1.45
108 | CCc1ccc(NC(=O)N2C[C@@H]3C[C@H](C(=O)NC)[C@H](C2)O3)cc1 | 5.4
109 | Nc1ncccc1CN1C[C@H]2CC[C@@H](C1)N(CC1CC1)C2=O | -0.956
110 | O=c1c2c[nH]c(N3CCCC3)nc-2cn1CCc1ccc(Cl)cc1 | 11.9
